Measurements: ChEMBL document CHEMBL1145777 (J Med Chem, 2003)

Columns and labels:
[1] = target: T1, Kappa-type opioid receptor (Homo sapiens, UniProt P41145); experiment: (§1) Incorporation of [35S]GTP-gamma-S, into CHO membranes expressing human Opioid receptor kappa 1; assay type: functional
Mu-type opioid receptor [2] = target: Mu-type opioid receptor (Cavia porcellus, UniProt P97266); experiment: Binding affinity towards Opioid receptor mu 1 from guinea pig brain using [3H]DAMGO as radioligand
Chain of Mu-type opioid receptor (Cavia porcellus, UniProt P97266) (P97266 whole entry): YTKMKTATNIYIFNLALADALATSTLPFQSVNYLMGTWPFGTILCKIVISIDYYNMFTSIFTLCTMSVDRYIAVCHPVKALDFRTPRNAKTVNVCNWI

[3] = target: Kappa-type opioid receptor (Cavia porcellus, UniProt P41144); experiment: Binding affinity towards Opioid receptor kappa 1 from guinea pig brain using [3H]U-69593 as radioligand
Chain of Kappa-type opioid receptor (Cavia porcellus, UniProt P41144) (P41144 whole entry): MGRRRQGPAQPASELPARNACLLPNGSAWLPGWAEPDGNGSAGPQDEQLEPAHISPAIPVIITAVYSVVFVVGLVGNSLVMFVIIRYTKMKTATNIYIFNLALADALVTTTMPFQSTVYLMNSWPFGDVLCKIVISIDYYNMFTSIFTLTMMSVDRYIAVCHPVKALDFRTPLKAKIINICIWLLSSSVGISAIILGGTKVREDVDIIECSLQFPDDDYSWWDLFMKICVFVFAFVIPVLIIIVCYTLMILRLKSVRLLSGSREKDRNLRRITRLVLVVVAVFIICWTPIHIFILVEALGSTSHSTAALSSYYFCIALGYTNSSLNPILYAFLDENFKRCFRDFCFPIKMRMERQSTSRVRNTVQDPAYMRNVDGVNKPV
In short: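 Uses 1 nM [3H]U69,593 with guinea pig brain membrane protein (500 µg), 12 concentrations, 50 mM Tris-HCl pH 7.5, 60 min at 25 °C. Nonspecific binding with 10 µM naloxone. Filters pre-soaked in 0.1% polyethylenimine; bound label counted.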

[4] = Binding affinity towards Opioid receptor delta 1 from guinea pig brain using [3H]naltrindole as radioligand
[5] = target: T1, Kappa-type opioid receptor; experiment: as §1; assay type: functional; remark: listed apart in the source
[6] = target: Kappa-type opioid receptor (Cavia porcellus) (UniProt P41144); experiment: Ratio of binding affinity of Opioid receptor kappa 1 to Opioid receptor mu 1 to Opioid receptor delta 1; kappa:mu:delta = 12:4:1
Chain of Kappa-type opioid receptor (Cavia porcellus) (P41144 whole entry): as above

Mu-type opioid receptor [7] = target: T2, Mu-type opioid receptor (Homo sapiens, UniProt P35372); experiment: Incorporation of [35S]GTP-gamma-S, into CHO membranes expressing human Opioid receptor mu 1; assay type: functional
T2 sequence (P35372 whole entry): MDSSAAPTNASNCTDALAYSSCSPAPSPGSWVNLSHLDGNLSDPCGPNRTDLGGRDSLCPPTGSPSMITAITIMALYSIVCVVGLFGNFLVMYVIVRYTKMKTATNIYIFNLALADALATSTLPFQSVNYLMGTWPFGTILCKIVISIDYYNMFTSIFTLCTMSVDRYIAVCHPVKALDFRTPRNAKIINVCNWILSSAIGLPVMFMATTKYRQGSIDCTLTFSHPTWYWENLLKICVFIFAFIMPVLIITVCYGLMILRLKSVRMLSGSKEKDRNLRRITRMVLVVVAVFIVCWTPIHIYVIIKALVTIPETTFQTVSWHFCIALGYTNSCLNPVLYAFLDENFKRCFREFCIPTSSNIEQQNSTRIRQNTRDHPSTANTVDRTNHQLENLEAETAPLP

Mu-type opioid receptor [8] = target: T2, Mu-type opioid receptor; experiment: Incorporation of [35S]- GTPgammaS into CHO membranes expressing human Opioid receptor mu 1
[9] = target: Kappa-type opioid receptor (Cavia porcellus) (UniProt P41144); experiment: Ratio of binding affinity of Opioid receptor kappa 1 to Opioid receptor mu 1 to Opioid receptor delta 1; kappa:mu:delta = 9:1:1
[10] = target: Kappa-type opioid receptor (Cavia porcellus) (UniProt P41144); experiment: Ratio of binding affinity of Opioid receptor kappa 1 to Opioid receptor mu 1 to Opioid receptor delta 1; kappa:mu:delta = 9:5:1
[11] = target: Kappa-type opioid receptor (Cavia porcellus) (UniProt P41144); experiment: Ratio of binding affinity of Opioid receptor kappa 1 to Opioid receptor mu 1 to Opioid receptor delta 1; kappa:mu:delta = 11:7:1
[12] = target: Kappa-type opioid receptor (Cavia porcellus) (UniProt P41144); experiment: Ratio of binding affinity of Opioid receptor kappa 1 to Opioid receptor mu 1 to Opioid receptor delta 1; kappa:mu:delta = 1:1:1
[13] = target: Kappa-type opioid receptor (Cavia porcellus) (UniProt P41144); experiment: Ratio of binding affinity of Opioid receptor kappa 1 to Opioid receptor mu 1 to Opioid receptor delta 1; kappa:mu:delta = 15:18:1
[14] = target: Kappa-type opioid receptor (Cavia porcellus) (UniProt P41144); experiment: Ratio of binding affinity of Opioid receptor kappa 1 to Opioid receptor mu 1 to Opioid receptor delta 1; kappa:mu:delta = 29:18:1
[15] = target: Kappa-type opioid receptor (Cavia porcellus) (UniProt P41144); experiment: Ratio of binding affinity of Opioid receptor kappa 1 to Opioid receptor mu 1 to Opioid receptor delta 1; kappa:mu:delta = 28:12:1

T1 sequence (P41145 whole entry): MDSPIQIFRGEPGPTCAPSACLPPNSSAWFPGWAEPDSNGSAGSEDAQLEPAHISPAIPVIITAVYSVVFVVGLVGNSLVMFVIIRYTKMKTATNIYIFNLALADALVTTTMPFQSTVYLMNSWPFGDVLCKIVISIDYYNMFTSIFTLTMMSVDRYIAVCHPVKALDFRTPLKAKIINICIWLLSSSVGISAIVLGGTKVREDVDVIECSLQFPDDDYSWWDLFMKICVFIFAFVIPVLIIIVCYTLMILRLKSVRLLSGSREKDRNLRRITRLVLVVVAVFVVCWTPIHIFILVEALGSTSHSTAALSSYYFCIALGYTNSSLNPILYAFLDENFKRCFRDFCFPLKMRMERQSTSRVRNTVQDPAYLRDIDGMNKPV

SMILES: C[C@H]1[C@H]2Cc3ccc(O)cc3[C@]1(C)CCN2CC1CC1 (stereo in doubt)
- Emax [1]: 90%

SMILES: C[C@H]1[C@H]2Cc3ccc(Nc4ccccc4)cc3[C@@]1(C)CCN2C[C@@H]1CCCO1
- Ki (Mu-type opioid receptor [2]): 2.8 nM
- Ki [3]: 2 nM

SMILES: C[C@H]1[C@H]2Cc3ccc(Nc4ccccc4)cc3[C@@]1(C)CCN2CC1CC1 (stereo in doubt; (+)12)
- Ki [4]: 270 nM

SMILES: C[C@H]1[C@H]2Cc3ccc(N)cc3[C@@]1(C)CCN2CC1CC1
- Emax [1]: 80%
- EC50 [5]: 20 nM
- Ki [4]: 12 nM

SMILES: C[C@H]1[C@H]2Cc3ccc(O)cc3[C@]1(C)CCN2CC1CC1 (stereo in doubt; (-)2) [CYCLAZOCINE]
- EC50 [5]: 1.2 nM

SMILES: CC[C@@]12CCN(CC3CC3)C(C(=O)c3ccc(N)cc31)[C@@H]2C (single isomer, unassigned; (+)) [listing 1 of 2 here]
- Ki (Mu-type opioid receptor [2]): 17 nM
- Ki [3]: 91 nM

SMILES: C[C@H]1C2Cc3ccc(NCc4ccccc4)cc3[C@@]1(C)CCN2CC1CC1 (single isomer, unassigned; (-))
- Ki [4]: 54 nM

SMILES: C[C@H]1C2Cc3ccc(N4CCCCC4)cc3[C@@]1(C)CCN2CC1CC1
- Ki (Mu-type opioid receptor [2]): 95 nM
- Ratio [6]: 12
- Ki [4]: 3600 nM

SMILES: C[C@H]1C2Cc3ccc(N(C)C)cc3[C@@]1(C)CCN2CC1CC1 (single isomer, unassigned; (+))
- Ki (Mu-type opioid receptor [2]): 50000 nM
- Ki [3]: 3000 nM

SMILES: CC[C@@]12CCN(CC3CC3)C(C(=O)c3ccc(O)cc31)[C@@H]2C (single isomer, unassigned; (-))
- Emax (Mu-type opioid receptor [7]): 70%
- Emax [1]: 170%

SMILES: CC[C@@]12CCN(CC3CC3)C(C(=O)c3ccc(N)cc31)[C@@H]2C (stereo in doubt; 44)
- EC50 (Mu-type opioid receptor [8]): 62 nM
- Ki (Mu-type opioid receptor [2]): 7.3 nM
- EC50 [5]: 4.4 nM
- Ki [3]: 0.34 nM

SMILES: C[C@H]1C2Cc3ccc(Nc4ccc(N(C)C)cc4)cc3[C@@]1(C)CCN2CC1CC1
- Ki (Mu-type opioid receptor [2]): 70 nM
- Ratio [9]: 9
- Ki [3]: 8.8 nM

SMILES: CC[C@@]12CCN(CC3CC3)C(C(=O)c3ccc(O)cc31)[C@@H]2C (single isomer, unassigned; (+)) [ETHYLKETOCYCLAZOCINE]
- Ki (Mu-type opioid receptor [2]): 320 nM

SMILES: CC[C@@]12CCN(CC3CC3)C(C(=O)c3ccc(N)cc31)[C@@H]2C (single isomer, unassigned; (+)) [listing 2 of 2 here]
- Ratio [10]: 9

SMILES: C[C@H]1C2Cc3ccc(N(C)C)cc3[C@@]1(C)CCN2CC1CC1 (stereo in doubt; 30)
- Ki [4]: 1500 nM

SMILES: C[C@H]1C2Cc3ccc(NCc4ccc(Cl)cc4)cc3[C@@]1(C)CCN2CC1CC1
- Ki (Mu-type opioid receptor [2]): 8.8 nM
- Ki [3]: 7.2 nM

SMILES: Cc1ccc(Nc2ccc3c(c2)[C@@]2(C)CCN(CC4CC4)C(C3)[C@@H]2C)cc1
- Ki (Mu-type opioid receptor [2]): 0.91 nM
- Ratio [11]: 11
- Ki [3]: 0.57 nM

SMILES: C[C@H]1C2Cc3cc4c(cc3[C@@]1(C)CCN2CC1CC1)[nH]c1ccccc14
- Ki [3]: 9.6 nM

SMILES: C[C@H]1C2Cc3ccc(N(C)C)cc3[C@@]1(C)CCN2CC1CC1 (single isomer, unassigned; (-))
- Ki (Mu-type opioid receptor [2]): 46 nM
- Ki [3]: 18 nM

SMILES: C[C@@H]1[C@@H]2Cc3ccc(N)cc3[C@]1(C)CCN2CC1CC1
- Ki (Mu-type opioid receptor [2]): 780 nM
- Ki [3]: 506 nM

SMILES: CCNc1ccc2c(c1)[C@@]1(C)CCN(CC3CC3)C(C2)[C@@H]1C
- Ki [4]: 19 nM

SMILES: C[C@H]1C2Cc3ccc(N=C(c4ccccc4)c4ccccc4)cc3[C@@]1(C)CCN2CC1CC1
- Ki (Mu-type opioid receptor [2]): 360 nM
- Ratio [12]: 1
- Ki [3]: 170 nM

SMILES: C[C@H]1C2Cc3ccc(NCCc4ccccc4)cc3[C@@]1(C)CCN2CC1CC1
- Ratio [13]: 15
- Ki [4]: 160 nM

SMILES: COc1ccc(Nc2ccc3c(c2)[C@@]2(C)CCN(CC4CC4)C(C3)[C@@H]2C)cc1
- Ki (Mu-type opioid receptor [2]): 0.47 nM
- Ratio [14]: 29
- Ki [3]: 0.29 nM

SMILES: CC[C@@]12CCN(CC3CC3)C(C(=O)c3ccc(Nc4ccccc4)cc31)[C@@H]2C
- EC50 (Mu-type opioid receptor [8]): 22 nM
- Emax (Mu-type opioid receptor [7]): 70%
- Emax [1]: 110%
- Ki (Mu-type opioid receptor [2]): 10 nM
- EC50 [5]: 5.9 nM
- Ki [3]: 2.2 nM

SMILES: C[C@H]1C2Cc3ccc(N4CCN(C)CC4)cc3[C@@]1(C)CCN2CC1CC1
- Ratio [15]: 28
- Ki [4]: 250 nM

SMILES: C[C@H]1[C@H]2Cc3ccc(O)cc3[C@]1(C)CCN2CC1CC1 (stereo in doubt; (-)2)
- Emax (Mu-type opioid receptor [7]): 50%
- Emax [1]: 100%

SMILES: C[C@H]1C2Cc3ccc(Nc4cccnc4)cc3[C@@]1(C)CCN2CC1CC1
- Emax [1]: 90%
- Ki (Mu-type opioid receptor [2]): 0.64 nM
- EC50 [5]: 10 nM
- Ki [3]: 0.5 nM
